Experimental data collected from several papers.
Protocols differ between the studies behind these lines. Converted amounts (≈) assume the structure as drawn.

SMILES	tested on	assay	system	setting	measurement	value
COC[C@H](NC(=O)OCc1ccccc1)C(=O)N[C@@H](Cc1ccccc1)C(=O)N[C@@H](CC(C)C)C(=O)C(=O)Nc1ccccc1	RPMI-8226	cell growth or viability, MTS	–	72 h	IC50	437 nM
C[C@H]1O[C@@H](O[C@H]2[C@@H](O)C[C@H](O[C@H]3[C@@H](O)C[C@H](O[C@H]4CC[C@@]5(C)[C@H](CC[C@@H]6[C@@H]5C[C@@H](O)[C@]5(C)[C@@H](C7=CC(=O)OC7)CC[C@]65O)C4)O[C@@H]3C)O[C@@H]2C)C[C@H](O)[C@@H]1O	ReNcell VM	cell growth or viability	–	24 h	IC50	~560 nM
CC1=CC(=O)[C@H]2O[C@]1(C)O[C@H]([C@H](C)/C=C(C)/C=C/C(O)=C1/C(=O)CNC1=O)[C@H]2C	Bacillus cereus	microbial growth	–	–	MIC	25 µM
CC(C)C[C@H](NC(=O)OCc1ccccc1)C(=O)N[C@@H](Cc1c[nH]c2ccccc12)C(=O)N[C@@H](CC(C)C)C(=O)C(=O)Nc1ccccc1	RPMI-8226	cell growth or viability, MTS	–	72 h	IC50	313 nM
O=c1c(O)c(-c2ccc(O)c(O)c2)oc2cc(O)cc(O)c12	Salmonella enterica	microbial growth	TYPHI	–	IC50	80100 nM
CCCCCCCCCCCC(=O)OC[C@H]1O[C@@H](n2cc(C)c(=O)[nH]c2=O)C[C@@H]1OC(=O)c1ccc(C(C)(C)C)cc1	Bacillus cereus	microbial killing, broth dilution	–	–	MBC	8 µg/mL (≈ 13.7 µM)
Cc1cc(CC2CCCCC2)n(O)c(=O)c1	Cryptococcus gattii	microbial growth	–	–	MIC80	1.7 µM (≈ 0.376 µg/mL)
O=C1NN=C(N=Cc2ccc(O)c(O)c2)C1=NNn1c(-c2ccccc2)nc2ccccc2c1=O	Salmonella enterica	microbial growth, broth dilution	PARATYPHI	24 h	MIC	53.5 µM
CO/N=C(\C(=O)N[C@@H]1C(=O)N2C(C(=O)O)=C(CSC(=O)c3ccco3)CS[C@H]12)c1csc(N)n1	Salmonella enterica	microbial growth	CHOLERAESUIS	20 h, pH 5.5	MIC	1 µg/mL
CC(/C=C/C(O)=C1/C(=O)CNC1=O)=C\[C@@H](C)[C@H]1O[C@@]2(C)O[C@H](C(=O)[C@@H]3O[C@@]32C)[C@@H]1C	Bacillus cereus	microbial growth	–	–	MIC	6.25 µM
COc1cccc(Cc2cc(C)cc(=O)n2O)c1	Cryptococcus gattii	microbial growth	–	–	MIC80	2.3 µM (≈ 0.564 µg/mL)
CO/N=C(\C(=O)N[C@@H]1C(=O)N2C(C(=O)O)=C(CSc3nc(=O)c(=O)[nH]n3C)CS[C@H]12)c1csc(N)n1	Salmonella enterica	microbial growth	CHOLERAESUIS	20 h, pH 7	MIC	0.0625 µg/mL
CCC1(c2ccc(N)cc2)CCC(=O)NC1=O (stereo not shown)	OVCAR-3	cell growth or viability, CCK-8	–	48 h	IC50	> 50000 nM
O=c1[nH]cc(F)c(=O)[nH]1	Shigella dysenteriae	microbial killing, broth dilution	–	48 h	MBC	8 µg/mL (≈ 61.5 µM)
Cc1cc(Cc2ccccc2)n(O)c(=O)c1	Cryptococcus gattii	microbial growth	–	–	MIC80	1.7 µM (≈ 0.366 µg/mL)
CC1=NN(CNC(=O)c2ccccc2)C(=O)C1=NNn1c(-c2ccccc2)nc2ccccc2c1=O	Salmonella enterica	microbial growth, broth dilution	PARATYPHI	24 h	MIC	51.9 µM
